According to ChEMBL document CHEMBL4219197, “Synthesis, biological evaluation and SAR of naftopidil-based arylpiperazine derivatives” (Bioorg Med Chem Lett, 2018):
pIC50: −log10 of the molar value.

How the values were obtained:
[1] = Cytotoxicity against human WPMY-1 cells assessed as growth inhibition after 24 hrs by CCK8 assay; assay type: cell-based; conditions: WPMY-1, 24 h
In short: (§1)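 Cells (PC-3, LNCaP, DU145, normal prostate […] WPMY-1) exposed 24 h to escalating concentrations; viability by CCK-8 read-out as percent of control; IC50 derived.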

PC-3 = test: Cytotoxicity against human PC3 cells assessed as growth inhibition after 24 hrs by CCK8 assay; assay type: functional, cell-based; conditions: PC-3, 24 h; in short: as §1
DU-145 [2] = test: Cytotoxicity against human DU145 cells assessed as growth inhibition after 24 hrs by CCK8 assay; assay type: functional, cell-based; conditions: DU-145, 24 h; in short: as §1
LNCaP = test: Cytotoxicity against human LNCAP cells assessed as growth inhibition after 24 hrs by CCK8 assay; assay type: functional, cell-based; in short: as §1
[3] = molecular target: T1, Alpha-1D adrenergic receptor (Homo sapiens, UniProt P25100); test: Antagonist activity at alpha 1D adrenergic receptor (unknown origin) by luciferase reporter gene assay; assay type: functional
T1 sequence (P25100 whole entry): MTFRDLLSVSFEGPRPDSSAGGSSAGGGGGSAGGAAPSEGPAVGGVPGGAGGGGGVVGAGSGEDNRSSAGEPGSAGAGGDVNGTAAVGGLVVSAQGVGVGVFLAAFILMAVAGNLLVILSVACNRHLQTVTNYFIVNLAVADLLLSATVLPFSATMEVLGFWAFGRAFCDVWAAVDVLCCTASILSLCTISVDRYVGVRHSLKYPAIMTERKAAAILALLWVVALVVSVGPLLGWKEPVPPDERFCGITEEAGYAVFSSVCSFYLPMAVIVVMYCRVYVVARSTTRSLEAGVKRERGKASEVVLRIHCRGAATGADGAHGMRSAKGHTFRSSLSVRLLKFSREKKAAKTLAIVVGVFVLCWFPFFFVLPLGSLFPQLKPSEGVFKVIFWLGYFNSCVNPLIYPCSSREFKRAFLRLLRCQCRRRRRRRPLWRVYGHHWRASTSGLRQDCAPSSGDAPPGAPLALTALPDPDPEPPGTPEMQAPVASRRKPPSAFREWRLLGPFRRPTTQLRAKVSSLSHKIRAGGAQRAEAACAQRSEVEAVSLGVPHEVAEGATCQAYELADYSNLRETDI
In short: (§2)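 Dual-luciferase reporter assay measuring antagonism at α1A, α1B and α1D adrenoceptor subtypes. IC50 values are means of three experiments.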

[4] = molecular target: T2, Alpha-1A adrenergic receptor (Homo sapiens, UniProt P35348); test: Antagonist activity at alpha 1A adrenergic receptor (unknown origin) by luciferase reporter gene assay; assay type: functional; in short: as §2
T2 sequence (P35348 whole entry): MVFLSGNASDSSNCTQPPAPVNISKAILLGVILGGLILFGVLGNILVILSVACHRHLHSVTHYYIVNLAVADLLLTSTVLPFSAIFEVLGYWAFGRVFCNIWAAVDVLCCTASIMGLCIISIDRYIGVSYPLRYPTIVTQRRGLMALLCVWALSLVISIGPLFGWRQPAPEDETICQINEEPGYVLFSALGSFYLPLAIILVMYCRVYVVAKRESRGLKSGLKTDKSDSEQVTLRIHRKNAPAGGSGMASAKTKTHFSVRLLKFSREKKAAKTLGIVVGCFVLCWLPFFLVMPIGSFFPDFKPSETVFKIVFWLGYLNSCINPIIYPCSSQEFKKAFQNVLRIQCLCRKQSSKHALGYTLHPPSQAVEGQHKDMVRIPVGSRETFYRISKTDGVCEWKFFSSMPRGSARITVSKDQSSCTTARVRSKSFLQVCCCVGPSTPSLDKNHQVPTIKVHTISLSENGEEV

DU-145 [5] = test: Potency index, ratio of naftopidil IC50 to compound IC50 for human DU145 cells; assay type: functional
[6] = molecular target: T3, Alpha-1B adrenergic receptor (Homo sapiens, UniProt P35368); test: Antagonist activity at alpha 1B adrenergic receptor (unknown origin) by luciferase reporter gene assay; assay type: functional; in short: as §2
T3 sequence (P35368 whole entry): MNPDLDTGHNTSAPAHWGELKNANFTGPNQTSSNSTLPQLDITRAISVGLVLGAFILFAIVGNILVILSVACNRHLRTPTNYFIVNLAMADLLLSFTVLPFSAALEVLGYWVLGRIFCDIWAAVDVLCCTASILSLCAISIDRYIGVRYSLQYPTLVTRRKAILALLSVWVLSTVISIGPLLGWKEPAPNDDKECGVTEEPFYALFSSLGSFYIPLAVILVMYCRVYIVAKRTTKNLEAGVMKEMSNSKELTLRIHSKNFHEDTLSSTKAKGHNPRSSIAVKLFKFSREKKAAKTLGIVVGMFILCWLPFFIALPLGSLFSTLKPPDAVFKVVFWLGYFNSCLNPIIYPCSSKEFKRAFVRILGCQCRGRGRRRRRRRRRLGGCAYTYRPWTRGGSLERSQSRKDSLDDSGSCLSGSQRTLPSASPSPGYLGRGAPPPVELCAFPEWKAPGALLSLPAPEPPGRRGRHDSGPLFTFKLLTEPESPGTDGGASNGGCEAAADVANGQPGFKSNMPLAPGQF

DU-145 [7] = test: Cell cycle arrest in human DU145 cells assessed as accumulation at G0/G1 phase at 6 uM after 24 hrs by propidium iodide staining based flow cytometry (reference value: 55.49%); assay type: functional
DU-145 [8] = test: Cell cycle arrest in human DU145 cells assessed as accumulation at S phase at 6 uM after 24 hrs by propidium iodide staining based flow cytometry (reference value: 20.64%); assay type: functional
DU-145 [9] = test: Induction of apoptosis in human DU145 cells assessed as late apoptotic cells at 6 uM after 24 hrs by Annexin V/propidium iodide staining based flow cytometry (reference value: 0.17%); assay type: functional
DU-145 [10] = test: Induction of apoptosis in human DU145 cells assessed as early apoptotic cells at 6 uM after 24 hrs by Annexin V/propidium iodide staining based flow cytometry (reference value: […]); assay type: functional
DU-145 [11] = test: Cell cycle arrest in human DU145 cells assessed as accumulation at G2/M phase at 6 uM after 24 hrs by propidium iodide staining based flow cytometry (reference value: 24.42%); assay type: functional
DU-145 [12] = test: Induction of apoptosis in human DU145 cells assessed as live cells at 6 uM after 24 hrs by Annexin V/propidium iodide staining based flow cytometry (reference value: 99.38%); assay type: functional
DU-145 [13] = test: Induction of apoptosis in human DU145 cells assessed as necrotic cells at 6 uM after 24 hrs by Annexin V/propidium iodide staining based flow cytometry (reference value: 0.33%); assay type: functional
DU-145 [14] = test: Induction of apoptosis in human DU145 cells assessed as necrotic cells at 8 uM after 24 hrs by Annexin V/propidium iodide staining based flow cytometry (reference value: 0.33%); assay type: functional
DU-145 [15] = test: Induction of apoptosis in human DU145 cells assessed as live cells at 8 uM after 24 hrs by Annexin V/propidium iodide staining based flow cytometry (reference value: 99.38%); assay type: functional
DU-145 [16] = test: Induction of apoptosis in human DU145 cells assessed as early apoptotic cells at 8 uM after 24 hrs by Annexin V/propidium iodide staining based flow cytometry (reference value: […]); assay type: functional
DU-145 [17] = test: Cell cycle arrest in human DU145 cells assessed as accumulation at S phase at 8 uM after 24 hrs by propidium iodide staining based flow cytometry (reference value: 20.64%); assay type: functional
DU-145 [18] = test: Cell cycle arrest in human DU145 cells assessed as accumulation at G2/M phase at 8 uM after 24 hrs by propidium iodide staining based flow cytometry (reference value: 24.42%); assay type: functional
DU-145 [19] = test: Cell cycle arrest in human DU145 cells assessed as accumulation at G0/G1 phase at 8 uM after 24 hrs by propidium iodide staining based flow cytometry (reference value: 55.49%); assay type: functional
DU-145 [20] = test: Induction of apoptosis in human DU145 cells assessed as late apoptotic cells at 8 uM after 24 hrs by Annexin V/propidium iodide staining based flow cytometry (reference value: 0.17%); assay type: functional

SMILES | pIC50 [1] | pIC50 (PC-3) | pIC50 (DU-145 [2]) | pIC50 (LNCaP) | further results
CCOc1ccccc1N1CCN(CCc2ccc(COc3ccc4c(c3)CCCC4)cc2)CC1 | < 4.30 | < 4.30 | < 4.30 | 4.55 | –
Brc1ccc(N2CCN(CCc3ccc(COc4ccc5c(c4)CCCC5)cc3)CC2)cc1 | < 4.30 | < 4.30 | 4.68 | < 4.30 | –
COc1cccc(N2CCN(CCc3ccc(COc4ccc5c(c4)CCCC5)cc3)CC2)c1 | 4.54 | 5.55 | 4.55 | 5.10 | –
COc1ccccc1N1CCN(CC(O)COc2cccc3ccccc23)CC1 (stereo not given) [NAFTOPIDIL] | < 4.30 | 4.38 | – | – | –
COc1ccccc1N1CCN(CCc2ccc(COc3ccc4c(c3)CCCC4)cc2)CC1 | 4.55 | < 4.30 | 5.65 | 5.44 | –
c1ccc(N2CCN(CCc3ccc(COc4ccc5c(c4)CCCC5)cc3)CC2)cc1 | < 4.30 | < 4.30 | < 4.30 | 5.19 | –
FC(F)(F)c1ccccc1N1CCN(CCc2ccc(COc3ccc4c(c3)CCCC4)cc2)CC1 | < 4.30 | < 4.30 | < 4.30 | 5.22 | –
CC(C)(C)NC(=O)[C@H]1CC[C@H]2[C@@H]3CC[C@H]4NC(=O)C=C[C@]4(C)[C@H]3CC[C@]12C [FINASTERIDE] | – | 4.75 | 4.87 | 4.84 | –
Cl.c1ccc(C2CCN(CCc3ccc(COc4ccc5c(c4)CCCC5)cc3)CC2)cc1 | < 4.30 | 4.98 | 6.02 | 5.40 | pIC50 [3]: 6.34; pIC50 [4]: 6.25; Ratio IC50 (DU-145 [5]): 36; pIC50 [6]: 6.17
OC1(c2ccccc2)CCN(CCc2ccc(COc3ccc4c(c3)CCCC4)cc2)CC1 | 4.50 | < 4.30 | 5.47 | 5.52 | –
Clc1cccc(N2CCN(CCc3ccc(COc4ccc5c(c4)CCCC5)cc3)CC2)c1Cl | < 4.30 | < 4.30 | 4.64 | 5.51 | –
Clc1ccc(N2CCN(CCc3ccc(COc4ccc5c(c4)CCCC5)cc3)CC2)cc1 | < 4.30 | < 4.30 | < 4.30 | < 4.30 | –
Cl.Cl.Fc1ccc(N2CCN(CCc3ccc(COc4ccc5c(c4)CCCC5)cc3)CC2)cc1 | < 4.30 | 4.24 | 6.05 | 4.32 | pIC50 [3]: 6.99; Activity (DU-145 [7]): 70.5%; Activity (DU-145 [8]): 20.42%; Activity (DU-145 [9]): 0.1%; Activity (DU-145 [10]): 0.05%; Activity (DU-145 [11]): 12.72%; Activity (DU-145 [12]): 99.5%; pIC50 [4]: 5.97; Ratio IC50 (DU-145 [5]): 38; pIC50 [6]: 5.95; Activity (DU-145 [13]): 0.28%
c1ccc(N2CCN(CCc3ccc(COc4ccc5c(c4)CCCC5)cc3)CC2)nc1 | 4.31 | 4.53 | 4.95 | 5.53 | –
N#Cc1ccccc1N1CCN(CCc2ccc(COc3ccc4c(c3)CCCC4)cc2)CC1 | < 4.30 | 4.50 | 4.53 | 5.70 | –
Clc1ccccc1N1CCN(CCc2ccc(COc3ccc4c(c3)CCCC4)cc2)CC1 | < 4.30 | 4.50 | < 4.30 | 5.33 | –
Cc1cccc(N2CCN(CCc3ccc(COc4ccc5c(c4)CCCC5)cc3)CC2)c1.Cl.Cl | < 4.30 | 4.25 | 6.08 | < 4.30 | pIC50 [3]: 6.08; pIC50 [4]: 6.30; Ratio IC50 (DU-145 [5]): 41; pIC50 [6]: 6.23
COc1ccc(N2CCN(CCc3ccc(COc4ccc5c(c4)CCCC5)cc3)CC2)cc1.Cl.Cl | < 4.30 | 4.12 | 6.03 | 4.34 | Activity (DU-145 [14]): 0.34%; Activity (DU-145 [15]): 99.4%; pIC50 [3]: 6.13; Activity (DU-145 [16]): 0.11%; Activity (DU-145 [17]): 21.14%; Activity (DU-145 [18]): 23.04%; Activity (DU-145 [19]): 56.91%; pIC50 [4]: 7.24; Ratio IC50 (DU-145 [5]): 37; pIC50 [6]: 6.01; Activity (DU-145 [20]): 0.12%
Cc1ccc(Cl)cc1N1CCN(CCc2ccc(COc3ccc4c(c3)CCCC4)cc2)CC1 | < 4.30 | < 4.30 | < 4.30 | 5.11 | –
Fc1ccc(N2CCN(CCc3ccc(COc4ccc5c(c4)CCCC5)cc3)CC2)c(F)c1 | < 4.30 | < 4.30 | < 4.30 | 5.36 | –
Cc1ccc(N2CCN(CCc3ccc(COc4ccc5c(c4)CCCC5)cc3)CC2)cc1 | < 4.30 | < 4.30 | 4.60 | < 4.30 | –
FC(F)(F)c1ccc(N2CCN(CCc3ccc(COc4ccc5c(c4)CCCC5)cc3)CC2)cc1 | < 4.30 | < 4.30 | < 4.30 | < 4.30 | –
Cl.Cl.Clc1cccc(N2CCN(CCc3ccc(COc4ccc5c(c4)CCCC5)cc3)CC2)c1 | < 4.30 | 4.33 | 6.07 | 4.76 | pIC50 [3]: 6.54; pIC50 [4]: 5.92; Ratio IC50 (DU-145 [5]): 40; pIC50 [6]: 6.00
COc1ccc(Cl)cc1N1CCN(CCc2ccc(COc3ccc4c(c3)CCCC4)cc2)CC1 | 4.33 | < 4.30 | 4.60 | < 4.30 | –
Cc1ccccc1N1CCN(CCc2ccc(COc3ccc4c(c3)CCCC4)cc2)CC1 | < 4.30 | 4.59 | < 4.30 | 4.48 | –
Fc1ccccc1N1CCN(CCc2ccc(COc3ccc4c(c3)CCCC4)cc2)CC1 | < 4.30 | 4.56 | < 4.30 | 5.12 | –
